To fix the notation:
B1: tRNA (parent)
chain: GUUCCGUUGGCGUAAUGGUAACGCGUCUCCCUCCUAAGGAGAAGACUGCGGGUUCGAGUCCCGUACGGAACG

Our source for the yeast fitness values is the RNAGym collection of RNA variant scans (doi:10.1126/science.aae0568).

This sample holds only a part of the variants without activity.

The data set covers variants of B1. Description: yeast fitness relative to wild type (ratio to wild type); higher = fitter; tRNA-Arg(CCU), competitive growth, 37 C, YPD. Put shortly: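 Start and end populations of a pooled competition were compared by 100-nucleotide paired-end sequencing of gene amplicons. The Saccharomyces cerevisiae strains carried tRNA-Arg(CCU) gene variants at the native genomic locus, synthesised with a 3% per-site mutation rate at 69 sites, and competed in YPD at 37°C for 24 hours in six parallel replicates. Darwinian fitness relative to wild type was based on the change in genotype frequencies. Genotypes required ≥ 100 starting reads, and estimates < 0.5 were set to 0.5.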
Take GUUCCGUUGGCGUACUGGUAACGCGUCUCCCUCCUAAGGAGAAGACUGCGGGUUCGAGUCCCGUAUGGAACG [A15C C66U]: the yeast fitness came to 0.605.

On to GUUCCGUUGGCGUAAUGGUAACGCGUCUCGCACCUAAGGUGCAGACUGCGGGUUCGAGUCCCGUCCGGAACG [C30G U32A A40U A42C A65C], for which the yeast fitness is ≤ 0.5.

On to GUUCCGUUGGCGUAAUGGUAACGCGUCUCCUUCCUAAGGAGAAGAUUGUGGGUUCGAGUCCCGUACGGAACG [C31U C46U C49U], for which the yeast fitness worked out at 0.905.

On to GUUCCGUUGGCGUAAUGGUAACGCGUCUCCCUCCUAAGGAGACGACUGGGGGUUCGAGUCACGUACGGAACG [A43C C49G C61A], for which the yeast fitness came to 0.702.

For GUACCGUUGGCGUGGUGGUUACGCGUCUCCCUCCUAGGGAAAAGACUGCGGGUUCGAGUCCUGUAUGGAACG [U3A A14G A15G A20U A37G G41A C62U C66U], the yeast fitness is ≤ 0.5.

With GUUACGUUGGCGUAAUGGUAACGCAUUGCCCUGCUGAGGAGAAGACUGCGGGUUCGAGUCCCGUACGGAACG [C4A G25A C27U U28G C33G A36G], the yeast fitness is ≤ 0.5.

For the variant GUACCGUUGGCGUAAUGGUAACGCGUCUCCCUCCUAAGGAGUAGACUGCGGGUUCGAGUCCCGUACGGAACG [U3A A42U], the yeast fitness amounted to 0.846.

GGUCCGUUGGCGUAAUGGUAACGCGUCUCCCUCCUAAGGAGAAGACUGCGGGUUCGCGUCCCGUACGUAACG [U2G A57C G68U]: the yeast fitness is ≤ 0.5.

On to GUUCCGUUGGAGUAAUGGUAACGCGUCUCCCUCCUAAGGAGAAGACUGCGGGUUCGAGUCCCGUACGGAACG [C11A], for which the yeast fitness worked out at 0.676.

As for GUUCCGUCGGCGUAAUGGUAACGCGUCUCCCUCCUAAGGAGAAGACUGCGAGUUCGAGUCCCGUACGGAACG [U8C G51A], the yeast fitness amounted to 0.817.

GUUCCGUUGGCGUAAUGGUACCUCGUCUCCCUCCUAAGGAGAAGACUCCGGGUUCGAGUCCCGUACGGAACG [A21C G23U G48C]: the yeast fitness was ≤ 0.5.

Take GUUCCGUUGGCGUAAUGGUAACCCGUCUCCCUGCUAAGGAGAAGAAUGCGGGUUCGAGUCCCGUAAGGAACG [G23C C33G C46A C66A]: the yeast fitness was determined as 0.596.

GUUCCGUUGGCGUAAUGGUAACGCGUCUCCCGUCUCAGGAGAAGACUGCGGGUUCUAGUCCCGUAAGGAACG [U32G C33U A36C G56U C66A]: the yeast fitness is ≤ 0.5.

Regarding GUUCCGUUGGCGUAAUGGUAACGCGUCUCCCUCCUAAGGAGAAGACUGCGGUUUAGAGUCCCGUACGGAACG [G52U C55A], the yeast fitness was determined as 0.555.

Consider GUUCCGUUGGCGUAAUGGUAACGCGUCUCCCUCCUUAGGAGAAGACUACGGGUUCGAGUCCCGUACGGAACG [A36U G48A], for which the yeast fitness turned out to be 0.657.

As to GUCCCGUUGGCGUAAUGGUAACGCGUCUCCCUCCUAAGAAGAAGACUGCGGGUUCGAGUCCCGUACGGAACG [U3C G39A], the yeast fitness amounted to 0.898.

As to GUUCCGUUGGCGUAGUGGAAACGCGUCACCCUCCUAAGGAGAAGACUGCGGGUUCGAGUCCCGUACGGAACG [A15G U19A U28A], the yeast fitness is ≤ 0.5.

Consider GGUCCGUUCGCGUCAUGGUAACGCGUUUCCCUCCUAAGGAGAAGACUGCGGGUUCGAAUCCCGUACGGAACG [U2G G9C A14C C27U G58A], for which the yeast fitness was ≤ 0.5.

Consider GUUCCGUUGGCGAAAUGAUAACGCGUCUCCCUCCUAAGGAGAAGACUGCGGGUUCGAGUCCCGUACGGUACG [U13A G18A A69U], for which the yeast fitness amounted to 0.618.

Take GUUCCGUUAGCGUAAUGGUAGCGCGUCUCCCUACUAAGGAGAAGACUGCGGGUUCGAGUCCUCUACGGACCG [G9A A21G C33A C62U G63C A70C]: the yeast fitness was ≤ 0.5.

Regarding GUACCGUUGGCGUCAUGGUAACGGGUCUCCCUGCUAAGGAGAAGACUGCGGGUUCGAGUCCCGUACGGAACG [U3A A14C C24G C33G], the yeast fitness was ≤ 0.5.

On to GUUCCGUUGGCGUAAUGGUAACGCGUCUCCCUCCUAAGGACAAGACUGCGGGUUCGAGUCCCGUACGCAACG [G41C G68C], for which the yeast fitness is 0.774.

For GUUCCGUUGGCGUUAUGGUAGCGCGUCUCCCUCCUAAGGAGAAGCCUGCGGGUUCGAGCCCCGUACGGAACG [A14U A21G A45C U59C], the yeast fitness was ≤ 0.5.

Take GUUCCGUUGGGGUAAUGGUAACGCGUCCCCCUCCUAAGGAGAAGACUGCGGGUUCGAGUCCCGUACGGAACG [C11G U28C]: the yeast fitness is 0.653.

On to GUUGCGUUGGCGUAUUGGUAACGCGUCUCCCUACUAAGGAGAAGACUGCGGCUUCGAGUCCCGUACGGAACG [C4G A15U C33A G52C], for which the yeast fitness was 0.707.

In the case of GUUCCGUCGGAGUAAUGCUAACGCGUGUCCCUCCUAAGGAGAAGACUGCGGGUUCGAGUCCCGUACGGAACG [U8C C11A G18C C27G], the yeast fitness is ≤ 0.5.

Regarding GUUCCGUUGGCGUAAUGGUAACGGGUCUUCCUCCCAAGGAGAAGACUGCGGGUUCGAGUCCCGUACGGAACG [C24G C29U U35C], the yeast fitness was ≤ 0.5.

For the variant GUCCCGUUGGCGUCAUGGUAACGCGUCUCCCUCCUAAGGAGAAGCCUGCGGGUUCGAGUCCCGUCCGGAACG [U3C A14C A45C A65C], the yeast fitness is ≤ 0.5.

For GUUCCGUUGGGGUAAAGGUAACGCGUCUCACUCCUAAGGAGAAGACUGCGGGUUCGAGUCCCGUACGGUACG [C11G U16A C30A A69U], the yeast fitness was ≤ 0.5.

Regarding GUUCAGUUGGCGUAAUGGUAACGCGUCUCCAUCCUAAGGAGAAGACUGCGGGUUAGAGUCACAUACUGAACG [C5A C31A C55A C61A G63A G67U], the yeast fitness was ≤ 0.5.

For the variant GUUGUGUUGGCGUAAUGGUAACGCGUCUCCCUCCUAAGGGGAAGACUGCGGGUUCGAGUCCCGUACGGAACG [C4G C5U A40G], the yeast fitness came to 0.526.

For the variant GUUCCGCUGGCGUAAUGGUAACGCGUCUCCCUCCUAAGGAGAAGACUGCGGGUUCGAGUACCGUACGGAACG [U7C C60A], the yeast fitness is 0.674.

For GUUCCAUUGGCGUAAUGGUAACGCGUCUCCCUCCUAAGGAGAAGACUGCGGGUUCGAGUCCCGUACGUAACG [G6A G68U], the yeast fitness turned out to be 0.934.

On to GUUCCGUUGGCGUAAUGGUAACGCAUCUCCCUCCUAAGGAGAAGACUGCGGGUUCGAGUCCCGUCCGGAACG [G25A A65C], for which the yeast fitness worked out at 1.01.

With GUUCCGUUGGAGUAAUGGUAACGCGUCUCCCUCCUGAGGAGACGACUGCGGGUUCGAGUCCCGUACGGUACG [C11A A36G A43C A69U], the yeast fitness is ≤ 0.5.

On to GCUCCGUUGGCGUGAUGAUAACGCGUCUCCCUUUUAAGCAGAAGACUGCGGGUUCGAGUCCCGUACGGAACG [U2C A14G G18A C33U C34U G39C], for which the yeast fitness is ≤ 0.5.

For GUUCCGUUGGCGUAAUGGUAAUGCGACUCCCUCCUAAGGAGAAGACCGCGGGUUCGAGUCCCGUACGGAACG [C22U U26A U47C], the yeast fitness is ≤ 0.5.

Take GUUACGUUGGCGUGAUGGUAACGUGUCUCCCGCCUAAGGAGUGGACUGCGGGUUCGAGUCCCGUAUGGAACG [C4A A14G C24U U32G A42U A43G C66U]: the yeast fitness is ≤ 0.5.
